Data from ChEMBL document CHEMBL3797162, “Synthesis and inhibitory evaluation of 3-linked imipramines for the exploration of the S2 site of the human serotonin transporter” (Bioorg Med Chem, 2016).
pIC50, pKi: −log10 of the molar value.

Assays:
Assay type in all cases: cell-based
[1] = molecular target: Sodium-dependent serotonin transporter (Homo sapiens, UniProt P31645, W103A); assay: Inhibition of human SERT W103A mutant expressed in HEK293 MSR cells assessed as [3H]-5-HT uptake preincubated for 30 mins followed addition of [3H]-5HT and compound for 10 mins by micro-scintillation counter
Sequence of Sodium-dependent serotonin transporter (Homo sapiens, UniProt P31645, W103A) (P31645 whole entry W103A): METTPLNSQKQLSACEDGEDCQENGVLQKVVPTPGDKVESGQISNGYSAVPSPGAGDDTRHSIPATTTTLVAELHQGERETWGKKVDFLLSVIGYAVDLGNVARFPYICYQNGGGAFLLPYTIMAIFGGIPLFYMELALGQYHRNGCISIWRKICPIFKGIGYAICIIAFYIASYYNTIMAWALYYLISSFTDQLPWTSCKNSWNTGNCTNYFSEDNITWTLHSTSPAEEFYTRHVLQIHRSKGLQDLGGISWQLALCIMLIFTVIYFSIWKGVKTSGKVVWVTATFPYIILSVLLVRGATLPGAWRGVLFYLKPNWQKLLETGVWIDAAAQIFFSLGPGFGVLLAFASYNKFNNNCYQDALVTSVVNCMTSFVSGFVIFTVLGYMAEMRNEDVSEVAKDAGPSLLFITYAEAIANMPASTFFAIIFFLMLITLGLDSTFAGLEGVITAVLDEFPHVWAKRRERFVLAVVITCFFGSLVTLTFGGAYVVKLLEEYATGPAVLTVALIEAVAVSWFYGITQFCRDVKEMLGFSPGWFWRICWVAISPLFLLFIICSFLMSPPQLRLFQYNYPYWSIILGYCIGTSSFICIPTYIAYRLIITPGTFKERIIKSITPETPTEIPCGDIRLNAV
Method in brief: (§1)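 Cells were transiently transfected (Lipofectamine 2000, 0.2 µg DNA per cm²) and used after 48–60 h. Cells were washed in PBS with Ca/Mg (pH 7.4) and preincubated 30 min with a dilution series. 50–100 nM [3H]5-HT plus inhibitor was then added for 10 min at room temperature.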

[2] = molecular target: Sodium-dependent serotonin transporter (Homo sapiens, UniProt P31645, I179C); assay: Inhibition of human SERT I179C mutant expressed in HEK293 MSR cells assessed as [3H]-5-HT uptake preincubated for 30 mins followed addition of [3H]-5HT and compound for 10 mins by micro-scintillation counter; method in brief: as §1
Sequence of Sodium-dependent serotonin transporter (Homo sapiens, UniProt P31645, I179C) (P31645 whole entry I179C): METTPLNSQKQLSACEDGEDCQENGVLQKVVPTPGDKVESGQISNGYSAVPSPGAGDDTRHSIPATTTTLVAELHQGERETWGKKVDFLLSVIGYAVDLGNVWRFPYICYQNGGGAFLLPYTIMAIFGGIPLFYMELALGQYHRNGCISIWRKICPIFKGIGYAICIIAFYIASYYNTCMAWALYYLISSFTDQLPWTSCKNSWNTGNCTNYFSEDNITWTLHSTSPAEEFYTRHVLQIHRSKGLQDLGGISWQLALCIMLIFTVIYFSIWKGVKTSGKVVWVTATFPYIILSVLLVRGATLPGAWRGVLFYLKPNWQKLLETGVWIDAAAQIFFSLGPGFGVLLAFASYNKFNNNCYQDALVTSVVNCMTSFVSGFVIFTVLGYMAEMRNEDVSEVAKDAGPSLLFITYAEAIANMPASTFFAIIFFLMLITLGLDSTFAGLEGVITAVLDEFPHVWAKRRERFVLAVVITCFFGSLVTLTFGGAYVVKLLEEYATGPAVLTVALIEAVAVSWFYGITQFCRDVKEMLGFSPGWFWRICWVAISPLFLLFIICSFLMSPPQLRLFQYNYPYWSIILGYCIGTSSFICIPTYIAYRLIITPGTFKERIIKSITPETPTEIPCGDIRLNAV

[3] = molecular target: Sodium-dependent serotonin transporter (Homo sapiens, UniProt P31645, I172M); assay: Inhibition of human SERT I172M mutant expressed in HEK293 MSR cells assessed as [3H]-5-HT uptake preincubated for 30 mins followed addition of [3H]-5HT and compound for 10 mins by micro-scintillation counter; method in brief: as §1
Sequence of Sodium-dependent serotonin transporter (Homo sapiens, UniProt P31645, I172M) (P31645 whole entry I172M): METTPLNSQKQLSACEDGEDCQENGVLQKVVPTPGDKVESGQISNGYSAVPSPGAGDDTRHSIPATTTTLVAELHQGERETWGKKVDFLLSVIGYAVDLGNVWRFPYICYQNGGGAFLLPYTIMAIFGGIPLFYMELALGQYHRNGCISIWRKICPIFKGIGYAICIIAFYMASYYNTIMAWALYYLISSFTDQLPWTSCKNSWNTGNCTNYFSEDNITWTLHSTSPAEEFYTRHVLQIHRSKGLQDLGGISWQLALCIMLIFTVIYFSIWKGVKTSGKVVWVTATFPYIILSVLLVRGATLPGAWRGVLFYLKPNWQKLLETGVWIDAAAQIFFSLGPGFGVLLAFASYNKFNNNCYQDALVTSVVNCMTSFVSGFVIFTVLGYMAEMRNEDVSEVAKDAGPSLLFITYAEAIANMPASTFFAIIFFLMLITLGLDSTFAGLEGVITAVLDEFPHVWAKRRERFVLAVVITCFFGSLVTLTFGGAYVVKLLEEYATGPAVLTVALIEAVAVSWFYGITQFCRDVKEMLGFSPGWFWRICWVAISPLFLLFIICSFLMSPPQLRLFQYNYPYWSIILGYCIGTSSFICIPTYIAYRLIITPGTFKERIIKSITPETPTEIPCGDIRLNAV

[4] = molecular target: Sodium-dependent serotonin transporter (Homo sapiens, UniProt P31645); assay: Inhibition of wild-type human SERT expressed in HEK293 MSR cells assessed as [3H]-5-HT uptake preincubated for 30 mins followed addition of [3H]-5HT and compound for 10 mins by micro-scintillation counter; method in brief: as §1
Sequence of Sodium-dependent serotonin transporter (Homo sapiens, UniProt P31645) (P31645 whole entry): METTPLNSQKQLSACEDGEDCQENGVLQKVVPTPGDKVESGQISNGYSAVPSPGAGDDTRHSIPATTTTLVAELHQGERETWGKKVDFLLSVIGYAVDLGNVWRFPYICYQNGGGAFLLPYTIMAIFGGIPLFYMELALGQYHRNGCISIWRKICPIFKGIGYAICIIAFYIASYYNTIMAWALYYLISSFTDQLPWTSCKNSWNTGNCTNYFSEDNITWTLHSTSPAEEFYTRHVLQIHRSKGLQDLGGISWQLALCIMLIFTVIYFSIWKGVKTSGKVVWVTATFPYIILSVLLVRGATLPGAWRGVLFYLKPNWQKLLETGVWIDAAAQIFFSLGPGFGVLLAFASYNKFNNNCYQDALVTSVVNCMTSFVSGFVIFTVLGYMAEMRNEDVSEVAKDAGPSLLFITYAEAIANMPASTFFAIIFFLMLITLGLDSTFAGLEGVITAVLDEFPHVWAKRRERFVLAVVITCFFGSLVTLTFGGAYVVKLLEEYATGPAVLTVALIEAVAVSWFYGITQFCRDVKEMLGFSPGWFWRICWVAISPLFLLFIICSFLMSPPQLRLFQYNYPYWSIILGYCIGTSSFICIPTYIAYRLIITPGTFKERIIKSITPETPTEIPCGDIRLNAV

Structure (SMILES) | pIC50 [1] | pKi [2] | pKi [3] | pKi [4]
CN(C)CCCN1c2ccccc2CCc2ccc(C#CCO)cc21 | 7.22 | 7.46 | 5.59 | 6.82
CN(C)CCCN1c2ccccc2CCc2ccc(C#CCOCc3cccc4ccccc34)cc21 | 6.47 | 6.55 | 5.27 | 6.23
C#Cc1ccc2c(c1)N(CCCN(C)C)c1ccccc1CC2 | 7.40 | 7.57 | 5.62 | 6.66
CN(C)CCCN1c2ccccc2CCc2ccc(C#CCOCCOCCOc3cccc4ccccc34)cc21 | 6.38 | 6.35 | 5.19 | 5.19
CN(C)CCCN1c2ccccc2CCc2ccc(C#CCOCCOc3cccc4ccccc34)cc21 | 5.32 | 5.74 | 5.10 | 5.46
CN(C)CCCN1c2ccccc2CCc2ccc(C#CCOCCCOc3cccc4ccccc34)cc21 | 6.03 | 5.92 | 4.57 | 5.46
CN(C)CCCN1c2ccccc2CCc2ccc(C#CCOCCOc3ccc4ccccc4c3)cc21 | 6.36 | 6.19 | 5.70 | 5.82
CN(C)CCCN1c2ccccc2CCc2ccc(C#CCOCCCN3c4ccccc4CCc4ccccc43)cc21 | 5.80 | 5.80 | 4.80 | 4.89
CN(C)CCCN1c2ccccc2CCc2ccc(CCCOCCCOCCCN3c4ccccc4CCc4ccccc43)cc21 | 6.08 | 6.19 | 4.96 | 5.23
CN(C)CCCN1c2ccccc2CCc2ccc(CCCOCCCN3c4ccccc4CCc4ccccc43)cc21 | 6.57 | 6.48 | 4.82 | 5.20
CN(C)CCCN1c2ccccc2CCc2ccc(CCCOCc3cccc4ccccc34)cc21 | 6.21 | 6.54 | 5.30 | 6.21
CN(C)CCCN1c2ccccc2CCc2ccc(C#CCOCCOCCSc3cccc4ccccc34)cc21 | 6.25 | 6.30 | 4.72 | 5.70
CN(C)CCCN1c2ccccc2CCc2ccc(CCCOCCOCCc3cccc4ccccc34)cc21 | 6.55 | 6.44 | 5.17 | 6.00
CN(C)CCCN1c2ccccc2CCc2ccc(CCCOCCCOc3cccc4ccccc34)cc21 | 6.22 | 6.21 | 5.03 | 5.92
CN(C)CCCN1c2ccccc2CCc2ccc(CCCOCCOc3cccc4ccccc34)cc21 | 6.55 | 6.57 | 5.57 | 6.22
CN(C)CCCN1c2ccccc2CCc2ccc(C#CCOCCOCCc3cccc4ccccc34)cc21 | 6.52 | 6.27 | 5.28 | 5.96
CN(C)CCCN1c2ccccc2CCc2ccc(C#CCOCCCOCCCN3c4ccccc4CCc4ccccc43)cc21 | 5.39 | 5.55 | 5.00 | 4.96
